Measured values reported in ChEMBL document CHEMBL4428090, “Modeling, Synthesis, and Biological Evaluation of Potential Retinoid X Receptor (RXR)-Selective Agonists: Analogues of 4-[1-(3,5,5,8,8-Pentamethyl-5,6,7,8-tetrahydro-2-naphthyl)ethynyl]benzoic Acid (Bexarotene) and 6-(Ethyl(5,5,8,8-tetrahydronaphthalen-2-yl)amino)nicotinic Acid (NEt-TMN)” (J Med Chem, 2016).
Calls of active or inactive are those of the source. The rule behind the calls is not given here.

Legend:
[1] = biological target: T1, Retinoic acid receptor RXR-alpha (Homo sapiens) (UniProt P19793); assay: Agonist activity at human RXRalpha expressed in human HCT116 cells assessed as increase in RXRE-mediated transcription incubated for 24 hrs by RXRE luciferase reporter gene assay; assay type: cell-based
T1 sequence (whole entry): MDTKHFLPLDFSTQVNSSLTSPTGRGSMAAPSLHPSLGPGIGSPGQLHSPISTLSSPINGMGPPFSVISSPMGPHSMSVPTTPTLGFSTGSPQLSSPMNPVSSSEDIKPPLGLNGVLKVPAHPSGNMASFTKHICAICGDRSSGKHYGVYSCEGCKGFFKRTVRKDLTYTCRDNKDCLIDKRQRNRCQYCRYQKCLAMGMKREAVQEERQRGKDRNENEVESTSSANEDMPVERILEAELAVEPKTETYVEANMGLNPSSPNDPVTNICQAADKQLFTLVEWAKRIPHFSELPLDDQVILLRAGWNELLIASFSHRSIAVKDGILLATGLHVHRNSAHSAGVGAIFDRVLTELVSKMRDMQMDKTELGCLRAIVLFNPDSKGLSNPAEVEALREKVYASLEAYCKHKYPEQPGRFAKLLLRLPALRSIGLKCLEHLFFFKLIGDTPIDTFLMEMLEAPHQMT

HuT78 [2] = assay: Growth inhibition of human HUT78 cells at 200 nM incubated for 72 hrs by MTS assay relative to bexarotene; assay type: functional; conditions: HuT78, 72 h, read-out: GI
How it was run: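 Hut78 cells in RPMI with 10% FBS at 37°C, 5% CO2. Plated 7,500 cells/well and immediately dosed at 200 nM for 72 h. MTS read at A490; percent inhibition with media control set to 0.0, compared with bexarotene set to 100%. Mean of three independent experiments.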

Homo sapiens = species: Homo sapiens; assay: Selectivity index, ratio of agonist activity at human RARalpha expressed in HEK293 cells assessed as increase in RARE-mediated transcription relative to bexarotene to agonist activity at human RXRalpha expressed in human HCT116 cells assessed as increase in RXRE-mediated transcription relative to bexarotene; assay type: cell-based
How it was run: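 HEK293 cells (60,000/well) transfected for 24 h with 250 ng pTK-DR5(X2)-Luc, 25 ng human RARα and 20 ng renilla. Treated 24 h at 100 nM; activity expressed as a percentage of all-trans-retinoic acid. This RARE activity is divided by 100 nM RXRE activity, with the bexarotene ratio set to 1.0.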

[3] = biological target: T2, Retinoic acid receptor RXR-alpha/oxysterols receptor LXR-alpha (Homo sapiens, UniProt P19793+Q13133); assay: Agonist activity at human RXRalpha/LXRalpha expressed in human HCT116 cells assessed as reduction in SREBP-mediated transcription activity at 100 nM incubated for 24 hrs by luciferase reporter gene assay relative to bexarotene; assay type: cell-based; set-up: scale not given: the % may be the effect or the level left; conditions: 0.1 µM
T2 sequence (P19793 whole entry): T1 sequence (whole entry)
T2 sequence (Q13133 whole entry): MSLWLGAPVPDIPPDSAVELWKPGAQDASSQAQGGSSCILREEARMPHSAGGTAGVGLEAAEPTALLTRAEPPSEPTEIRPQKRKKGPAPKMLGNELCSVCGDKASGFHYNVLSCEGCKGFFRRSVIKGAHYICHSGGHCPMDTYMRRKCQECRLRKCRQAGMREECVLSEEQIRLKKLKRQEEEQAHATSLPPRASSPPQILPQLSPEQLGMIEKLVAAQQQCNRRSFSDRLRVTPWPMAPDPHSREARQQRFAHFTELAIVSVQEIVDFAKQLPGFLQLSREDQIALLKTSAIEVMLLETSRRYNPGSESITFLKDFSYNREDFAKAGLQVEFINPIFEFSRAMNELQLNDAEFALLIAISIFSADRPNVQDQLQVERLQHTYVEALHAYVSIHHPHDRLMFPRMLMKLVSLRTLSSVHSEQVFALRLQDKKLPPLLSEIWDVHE
How it was run: (§1)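 HCT116 cells co-transfected for 24 h with 100 ng pBP1c(6500)-Luc (about 6500 bp murine SREBP-1c promoter), 10 ng human LXRα and 20 ng renilla. Treated 24 h with compound at 100 nM, alone or with 100 nM TO901317. Luciferase output. Three independent assays in triplicate; bexarotene = 100%.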

Retinoid X receptor = biological target: T3, Retinoid X receptor (Homo sapiens, UniProt P28702+P48443+P19793); assay: Agonist activity at human RXR binding domain and activation domain expressed in human HCT116 cells assessed as rexinoid activity incubated for 24 hrs by luciferase reporter gene based mammalian two-hybrid assay; assay type: cell-based
T3 sequence (P28702 whole entry): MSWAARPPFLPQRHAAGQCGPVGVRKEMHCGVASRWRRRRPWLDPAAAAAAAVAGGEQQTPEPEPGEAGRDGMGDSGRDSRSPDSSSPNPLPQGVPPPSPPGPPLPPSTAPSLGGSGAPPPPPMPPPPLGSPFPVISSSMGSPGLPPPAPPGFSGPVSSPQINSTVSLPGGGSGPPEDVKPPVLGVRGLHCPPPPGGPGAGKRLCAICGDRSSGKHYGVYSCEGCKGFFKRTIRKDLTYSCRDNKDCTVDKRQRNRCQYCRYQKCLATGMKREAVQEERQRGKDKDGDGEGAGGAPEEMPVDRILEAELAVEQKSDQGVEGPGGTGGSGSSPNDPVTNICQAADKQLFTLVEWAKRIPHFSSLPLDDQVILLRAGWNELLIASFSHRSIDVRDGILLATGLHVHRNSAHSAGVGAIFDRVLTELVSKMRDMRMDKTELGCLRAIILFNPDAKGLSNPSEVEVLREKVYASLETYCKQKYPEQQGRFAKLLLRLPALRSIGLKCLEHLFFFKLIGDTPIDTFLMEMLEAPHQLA
T3 sequence (P48443 whole entry): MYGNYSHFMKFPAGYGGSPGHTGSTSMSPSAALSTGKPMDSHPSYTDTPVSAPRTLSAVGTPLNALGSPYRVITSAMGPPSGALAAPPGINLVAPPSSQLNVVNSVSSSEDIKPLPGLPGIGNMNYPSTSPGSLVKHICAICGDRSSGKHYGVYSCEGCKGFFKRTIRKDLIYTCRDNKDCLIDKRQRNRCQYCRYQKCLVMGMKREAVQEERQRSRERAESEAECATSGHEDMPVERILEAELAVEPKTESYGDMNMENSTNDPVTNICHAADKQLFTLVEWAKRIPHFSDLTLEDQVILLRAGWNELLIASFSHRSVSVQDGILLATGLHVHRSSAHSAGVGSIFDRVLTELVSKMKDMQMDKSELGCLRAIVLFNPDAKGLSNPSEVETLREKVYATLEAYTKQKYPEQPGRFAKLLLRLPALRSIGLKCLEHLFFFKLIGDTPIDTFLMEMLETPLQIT
T3 sequence (P19793 whole entry): T1 sequence (whole entry)

[4] = biological target: T1, Retinoic acid receptor RXR-alpha (Homo sapiens); assay: Agonist activity at human RXRalpha expressed in human HCT116 cells assessed as increase in RXRE-mediated transcription at 1000 nM incubated for 24 hrs by RXRE luciferase reporter gene assay relative to bexarotene; assay type: cell-based
How it was run: (§2)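 HCT-116 cells (80,000/well) co-transfected for 24 h with 250 ng RXRE-luciferase reporter (DR1 element from the rat cellular retinol binding protein II gene), 25 ng pSG5-human RXRα and 20 ng renilla. Dosed 24 h at 25, 100 or 1000 nM final; ethanol or DMSO vehicle 0.1%. Dual-luciferase read-out. Three independent assays in triplicate; bexarotene = 100%.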

[5] = biological target: T4, Retinoid X receptor (Homo sapiens) (UniProt P28702+P48443+P19793); assay: Agonist activity at human RXR binding domain and activation domain expressed in human HCT116 cells assessed as rexinoid activity at 100 nM incubated for 24 hrs by luciferase reporter gene based mammalian two-hybrid assay relative to bexarotene; assay type: cell-based
How it was run: (§3)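 HCT-116 cells plated overnight (80,000/well, DMEM with 10% FBS), co-transfected for 24 h with human RXR binding-domain (bait) and activation-domain (prey) vectors, pFR-Luc Gal4 reporter and renilla control. Treated 24 h at 25, 100 or 1000 nM final; vehicle ethanol or DMSO 0.1%. Dual-luciferase read-out. Three independent assays in triplicate; bexarotene set to 100%.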

[6] = Mutagenicity in Saccharomyces cerevisiae D7 assessed as induction of mutagenesis by measuring forward and reverse mutations up to 0.1 mg/mL; assay type: toxicity
[7] = biological target: T2, Retinoic acid receptor RXR-alpha/oxysterols receptor LXR-alpha; assay: Agonist activity at human RXRalpha/LXRalpha expressed in human HCT116 cells assessed as reduction in SREBP-mediated transcription activity at 100 nM incubated for 24 hrs by luciferase reporter gene assay in presence of 100 nM LXR agonist TO901317 relative to bexarotene; assay type: cell-based; set-up: scale not given: the % may be the effect or the level left; conditions: 0.1 µM; how it was run: as §1
[8] = biological target: T4, Retinoid X receptor (Homo sapiens); assay: Agonist activity at human RXR binding domain and activation domain expressed in human HCT116 cells assessed as rexinoid activity at 25 nM incubated for 24 hrs by luciferase reporter gene based mammalian two-hybrid assay relative to bexarotene; assay type: cell-based; how it was run: as §3
HuT78 [9] = assay: Inhibition of HDAC1 gene expression in human HUT78 cells at 100 nM incubated for 48 hrs by quantitative real-time PCR method; assay type: functional; conditions: HuT78, 48 h
How it was run: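 Hut78 cells resuspended in RPMI with 1% FBS, plated 750,000/well and dosed at 100 nM for 48 h. Total RNA extracted, 0.5 µg DNase-treated RNA reverse-transcribed, then qPCR for HDAC1. Quantified by ΔΔCt, normalized to GAPDH and relative to vehicle-treated cells (2^-ΔΔCt).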

[10] = biological target: T1, Retinoic acid receptor RXR-alpha (Homo sapiens); assay: Agonist activity at human RXRalpha expressed in human HCT116 cells assessed as increase in RXRE-mediated transcription at 100 nM incubated for 24 hrs by RXRE luciferase reporter gene assay relative to bexarotene; assay type: cell-based; how it was run: as §2
[11] = biological target: T1, Retinoic acid receptor RXR-alpha (Homo sapiens); assay: Agonist activity at human RXRalpha expressed in human HCT116 cells assessed as increase in RXRE-mediated transcription at 25 nM incubated for 24 hrs by RXRE luciferase reporter gene assay relative to bexarotene; assay type: cell-based; how it was run: as §2
[12] = biological target: T4, Retinoid X receptor (Homo sapiens); assay: Agonist activity at human RXR binding domain and activation domain expressed in human HCT116 cells assessed as rexinoid activity at 1000 nM incubated for 24 hrs by luciferase reporter gene based mammalian two-hybrid assay relative to bexarotene; assay type: cell-based; how it was run: as §3
[13] = Lipid risk index, ratio of agonist activity at human RXRalpha/LXRalpha expressed in human HCT116 cells assessed as reduction in SREBP-mediated transcription activity to agonist activity at human RXRalpha expressed in human HCT116 cells assessed as increase in RXRE-mediated transcription
How it was run: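 Lipid risk index: SREBP-promoter luciferase activity (HCT116, LXRα-transfected, 100 nM compound with or without 100 nM TO901317, 24 h) divided by RXRE activity at 100 nM. The SREBP:RXRE ratio for bexarotene is set to 1.0.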

[14] = biological target: T4, Retinoid X receptor (Homo sapiens); assay: Antagonist activity against human RXR binding domain and activation domain expressed in human HCT116 cells assessed as reduction in bexarotene-induced rexinoid activity incubated for 24 hrs by luciferase reporter gene based mammalian two-hybrid assay; assay type: cell-based

Row | Structure (SMILES) | Activity [1] | inhibition of growth at 0.2 µM (HuT78 [2]) | Ratio (Homo sapiens) | Activity [3] | EC50 (Retinoid X receptor) | Activity [4] | fold change (FC) ([5]; in the assay text read “relative to activity at 25 nM” for “relative to bexarotene”) | Activity [6] | Activity [7] | Activity [8] | inhibition at 0.1 µM (HuT78 [9]) | Activity [10] | Activity [5] | Activity [11] | Activity [12] | Ratio [13] | fold change (FC) [8] | Activity [14]
1 | CCN(c1cnc(C(=O)O)cn1)c1cc2c(cc1C)C(C)(C)CCC2(C)C | inactive | 35 to 51% | > 0.5 | 54 to 79% | 295.5 nM | Active | 5 to 16 | Non-Toxic | 29% | 3.4% | – | – | – | – | – | – | – | –
2 | C=C(c1ccc(C(=O)O)cc1)c1cc2c(cc1C)C(C)(C)CCC2(C)C [BEXAROTENE] | – | – | – | – | – | – | – | Non-Toxic | – | – | 10% | – | – | – | – | – | – | –
3 | CC1=C(/C=C/C(C)=C/C=C/C(C)=C/C(=O)O)C(C)(C)CCC1 | – | – | 9.5 | – | – | – | – | – | – | – | – | – | – | – | – | – | – | –
4 | CCN(c1ccc(C(=O)O)cc1)c1ccc2c(c1)C(C)(C)CCC2(C)C | – | 55 to 80% | – | 54 to 79% | 143.4 nM | Active | – | Non-Toxic | Active | – | – | 16 to 32% | Active | – | – | – | – | –
5 | CCN(c1ccc(C(=O)O)cn1)c1cc2c(cc1C)C(C)(C)CCC2(C)C | – | > 85% | – | Active | 13.8 nM | 20 to 43% | – | Non-Toxic | 13 to 17% | – | – | 68 to 89% | 135 to 146% | 27 to 66% | 35 to 58% | 0.49 - 0.51 | 2 | –
6 | C=C(c1ccc(S(=O)(=O)O)cc1)c1cc2c(cc1C)C(C)(C)CCC2(C)C | inactive | – | – | Not Active | 18200 nM | – | – | Non-Toxic | – | 0.8% | – | – | inactive | – | 17% | – | – | Dose-dependent effect
7 | CCN(c1ccc2c(c1)C(C)(C)CCC2(C)C)c1ncc(C(=O)O)cn1 | – | > 85% | – | Active | 40.9 nM | 20 to 43% | – | Non-Toxic | 13 to 17% | – | – | 68 to 89% | 135 to 146% | 27 to 66% | 35 to 58% | 0.49 - 0.51 | 2 | –
8 | Cc1cc2c(cc1C(=O)c1ccc(S(=O)(=O)O)cc1)C(C)(C)CCC2(C)C | inactive | – | – | Not Active | > 80000 nM | – | – | Non-Toxic | – | 0.6% | – | – | inactive | – | inactive | – | – | Dose-dependent effect
